The source of these data is ChEMBL document CHEMBL1121475, “Inhibitors of indoleethylamine N-methyltransferase. Derivatives of 3-methyl-2-thiazolidinimine. In vitro, in vivo, and metabolic studies” (J Med Chem, 1980).

Each structure is given as a SMILES string. “And” between values parts separate entries of the source, which are not always exact repeats. Equal values may be shown once.

The subject of this series is Oryctolagus cuniculus. In words: 100 mg/kg of [14C]- radiolabeled compound was orally (gavage) injected in rabbit, and radioactivity content in feces was estimated. To be noted: in vivo, po. Type of series: ADME, organism-based. The method, boiled down: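 Rabbit given 100 mg/kg [14C]-labelled drug by gavage, 204.6 dpm/μg, in water/0.1 N HCl at 6.66 mg/mL. Rabbit 1 was killed at 2 h and liver, lung, kidney and blood taken; tissue values are μg equivalents/g and tissue:plasma ratio. Rabbit 3 was kept for urine (0-24, 24-48, 48-72 h) and feces (0-48 h), expressed as % of dose.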

With `CN1CCS/C1=N\C(=O)CCC(=O)/N=C1/SCCN1C`, the Administered dose was 9% and 1%.
